{"data": "Experimental data collected from several papers", "HTR2B": "5-hydroxytryptamine receptor 2B (HTR2B, Homo sapiens, UniProt P41595)", "TOP2A": "DNA topoisomerase 2-alpha (TOP2A, Homo sapiens, UniProt P11388)", "FAAH": "Fatty-acid amide hydrolase 1 (FAAH, Homo sapiens, UniProt O00519)", "HTR2C": "5-hydroxytryptamine receptor 2C (HTR2C, Homo sapiens, UniProt P28335)", "DHFR": "Dihydrofolate reductase (DHFR, Homo sapiens, UniProt P00374)"}
{"Compound": "O=C1C(N2CCC(c3cn[nH]n3)C2)CCN1c1cccc(Cl)c1 (stereo not drawn)", "target": "HTR2B", "read-out": "calcium signal", "mode": "antagonist", "IC50 [µM]": 7.25}
{"Compound": "O=c1nc(SCc2cc(F)cc(C(F)(F)F)c2)nc(SCc2ccc3ccccc3n2)[nH]1", "target": "TOP2A", "read-out": "enzyme activity", "mode": "inhibitor", "IC50 [µM]": 18.6}
{"Compound": "O=C(Nc1ccc(-c2cnc3ccccc3c2)cc1)C1CCN(S(=O)(=O)c2ccccc2Cl)CC1", "target": "FAAH", "read-out": "enzyme activity", "mode": "inhibitor", "technique": "fluorescence", "IC50 [µM]": 0.016}
{"Compound": "O=C(c1cc(C2CCNC2)[nH]n1)N1CCC(c2cccc(Cl)c2)C1 (stereo not drawn)", "target": "HTR2C", "read-out": "calcium signal", "mode": "antagonist", "IC50 [µM]": 8.5}
{"Compound": "O=c1nc(SCc2cc(F)cc(C(F)(F)F)c2)nc(SCc2ccc3sccc3c2)[nH]1", "target": "TOP2A", "read-out": "enzyme activity", "mode": "inhibitor", "IC50 [µM]": 13.3}
{"Compound": "Cc1ccccc1NC(=O)C=Cc1ccc(O)c(O)c1", "target": "DHFR", "read-out": "enzyme activity", "mode": "inhibitor", "technique": "absorbance", "IC50 [µM]": 1.1}
{"Compound": "S=C(NN=Cc1ccc(N2CCCCC2)cc1)Nc1cccc(Br)c1", "target": "DHFR", "read-out": "enzyme activity", "mode": "inhibitor", "IC50 [µM]": 30.2}
{"Compound": "O=C(Nc1ccc(-c2cccc3cccnc23)cc1)C1CCN(S(=O)(=O)c2ccccc2Cl)CC1", "target": "FAAH", "read-out": "enzyme activity", "mode": "inhibitor", "technique": "fluorescence", "IC50 [µM]": 0.135}
{"Compound": "Cc1nc(CSc2nc(SCc3cc(F)cc(C(F)(F)F)c3)nc(=O)[nH]2)cs1", "target": "TOP2A", "read-out": "enzyme activity", "mode": "inhibitor", "IC50 [µM]": 55}
{"Compound": "Nc1ccccc1OC(=O)C=Cc1ccc(O)c(O)c1", "target": "DHFR", "read-out": "enzyme activity", "mode": "inhibitor", "technique": "absorbance", "IC50 [µM]": 16.9}
{"Compound": "O=C1CC(CCNCc2ccc(-c3cccc(Br)c3)o2)CN1 (stereo not drawn)", "target": "HTR2B", "read-out": "calcium signal", "mode": "antagonist", "IC50 [µM]": 8.62}
{"Compound": "S=C(NN=Cc1ccc(N2CCCCC2)cc1)NC1CCCCC1", "target": "DHFR", "read-out": "enzyme activity", "mode": "inhibitor", "IC50 [µM]": 41.2}
{"Compound": "Cc1[nH]c2ccccc2c1SCCNC(=O)C1NCCC1C1CC1 (stereo not drawn)", "target": "HTR2C", "read-out": "calcium signal", "mode": "antagonist", "IC50 [µM]": 38.2}
{"Compound": "S=C(NCc1ccccc1)NN=Cc1ccc(N2CCCCC2)cc1", "target": "DHFR", "read-out": "enzyme activity", "mode": "inhibitor", "IC50 [µM]": 31.3}
{"Compound": "O=c1nc(SCc2cc(F)cc(C(F)(F)F)c2)nc(SCc2cccc(C(F)(F)F)c2)[nH]1", "target": "TOP2A", "read-out": "enzyme activity", "mode": "inhibitor", "IC50 [µM]": 14.5}
{"Compound": "O=c1cc(-c2ccc(O)cc2)oc2c([C@@H]3OC[C@H](O)[C@H](O)[C@H]3O)c(O)c([C@@H]3O[C@H](CO)[C@@H](O)[C@H](O)[C@H]3O)c(O)c12", "target": "Calcium/calmodulin-dependent protein kinase type II subunit alpha (CAMK2A, Homo sapiens, UniProt Q9UQM7)", "read-out": "enzyme activity", "mode": "inhibitor", "IC50 [µM]": 86.1}
{"Compound": "Oc1cc(CN2CCN3CCCCC3C2)c2ccccc2c1 (stereo not drawn)", "target": "HTR2B", "read-out": "calcium signal", "mode": "antagonist", "IC50 [µM]": 0.586}
{"Compound": "S=C(NN=Cc1ccc(N2CCCCC2)cc1)Nc1ccccc1", "target": "DHFR", "read-out": "enzyme activity", "mode": "inhibitor", "IC50 [µM]": 15.6}
{"Compound": "Cc1[nH]c2ccccc2c1C(=O)C(C)N1CCC(c2nccn2C)C1 (stereo not drawn)", "target": "HTR2C", "read-out": "calcium signal", "mode": "antagonist", "IC50 [µM]": 2.61}
{"Compound": "CC(=O)Nc1ccc(Nc2nc(-c3sc(N)nc3C)cs2)cc1", "target": "Lysyl oxidase homolog 1 (LOXL1, Homo sapiens, UniProt Q08397)", "read-out": "enzyme activity", "mode": "inhibitor", "technique": "fluorescence", "setting": "with preincubation", "IC50 [µM]": "> 10"}
{"Compound": "O=C(C=Cc1ccc(O)c(O)c1)Oc1ccccc1", "target": "DHFR", "read-out": "enzyme activity", "mode": "inhibitor", "technique": "absorbance", "IC50 [µM]": 15.4}
{"Compound": "Fc1ccc(NC(=S)NN=Cc2ccc(N3CCCCC3)cc2)cc1", "target": "DHFR", "read-out": "enzyme activity", "mode": "inhibitor", "IC50 [µM]": 24.6}
{"Compound": "O=C(C=Cc1ccc(O)c(O)c1)OCc1ccccc1", "target": "DHFR", "read-out": "enzyme activity", "mode": "inhibitor", "technique": "absorbance", "IC50 [µM]": 12.6}
{"Compound": "S=C(NCc1ccc(Cl)cc1)NN=Cc1ccc(N2CCCCC2)cc1", "target": "DHFR", "read-out": "enzyme activity", "mode": "inhibitor", "IC50 [µM]": 20.6}
{"Compound": "O=C(Nc1ccc(-c2ccc3ccccc3n2)cc1)C1CCN(S(=O)(=O)c2ccccc2Cl)CC1", "target": "FAAH", "read-out": "enzyme activity", "mode": "inhibitor", "technique": "fluorescence", "IC50 [µM]": 0.0035}
{"Compound": "O=C(C=Cc1ccc(O)c(O)c1)Oc1cccc2cccnc12", "target": "DHFR", "read-out": "enzyme activity", "mode": "inhibitor", "technique": "absorbance", "IC50 [µM]": 13}
{"Compound": "Cc1cccc(C(CO)N2CCN(Cc3cc(O)ccc3Cl)CC2)c1 (stereo not drawn)", "target": "HTR2B", "read-out": "calcium signal", "mode": "antagonist", "IC50 [µM]": 0.691}
{"Compound": "S=C(NN=Cc1ccc(N2CCCCC2)cc1)Nc1c(Cl)cccc1Cl", "target": "DHFR", "read-out": "enzyme activity", "mode": "inhibitor", "IC50 [µM]": 36.3}
{"Compound": "NCC1Cc2cc(F)ccc2N(C(=O)Cc2cc(F)ccc2Br)C1 (stereo not drawn)", "target": "HTR2C", "read-out": "calcium signal", "mode": "antagonist", "IC50 [µM]": 43.4}
{"Compound": "Cc1cccc(C)c1NC(=S)NN=Cc1ccc(N2CCCCC2)cc1", "target": "DHFR", "read-out": "enzyme activity", "mode": "inhibitor", "IC50 [µM]": 18.3}
